Results reported in ChEMBL document CHEMBL1146584, “Renieramycin J, a highly cytotoxic tetrahydroisoquinoline alkaloid, from a marine sponge Neopetrosia sp” (J Nat Prod, 2003).
Calls of active or inactive are those of the source. The rule behind the calls is not given here.

Columns and labels:
3Y1 cell line [1] = assay: Induction of morphological changes in rat 3Y1 cells assessed as filopodial development; format: functional, cell-based
How it was run: (§1)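 Rat 3Y1 cells exposed to 86 nM; nucleoli (shrinkage or loss) and filopodial development inspected at 6 h.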

3Y1 cell line [2] = assay: Induction of morphological changes in rat 3Y1 cells assessed as increase in dead cell number after 12 hrs by light microscopy; format: functional, cell-based
How it was run: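 3Y1 cells kept under continued exposure; cellular boundaries and dead-cell numbers inspected at 12 h and followed to day five under a light microscope.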

3Y1 = assay: Induction of morphological changes in rat 3Y1 cells assessed as cell death at 1.7 uM after 24 hrs; format: functional, cell-based
How it was run: (§2)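 3Y1 cells exposed to 1.7 μM; cell rounding scored at 6 h, proportion of dead cells estimated within 24 h.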

3Y1 cell line [3] = assay: Induction of morphological changes in rat 3Y1 cells assessed as cell shrinkage at 86 nM after 6 hrs by phase contrast microscopy; format: functional, cell-based; how it was run: as §1
P388 = assay: Cytotoxicity against mouse P388 cells after 72 hrs by MTT assay; format: functional, cell-based; conditions: P388, 72 h
[4] = Cytotoxicity against rat 3Y1 cells after 72 hrs by MTT assay; format: functional, cell-based; conditions: 3Y1, 72 h
[5] = Induction of morphological changes in rat 3Y1 cells assessed as cell death at 1.7 uM after 24 hrs
HeLa = assay: Cytotoxicity against human HeLa cells after 72 hrs by MTT assay; format: functional, cell-based
3Y1 cell line [6] = assay: Induction of morphological changes in rat 3Y1 cells assessed as cell rounding at 1.7 uM after 6 hrs; format: functional, cell-based; how it was run: as §2
3Y1 cell line [7] = assay: Induction of morphological changes in rat 3Y1 cells assessed as disappearance of nucleoli at 86 nM after 6 hrs by phase contrast microscopy; format: functional, cell-based; how it was run: as §1

C/C=C(/C)C(=O)OC[C@H]1C2=C(C[C@H]3[C@H]4c5c(O)c(OC)c(C)c(O)c5[C@H](O)[C@@H]([C@H](O)N13)N4C)C(=O)C(C)=C(OC)C2=O [RENIERAMYCIN J]
Activity (3Y1 cell line [1]): Active | Activity (3Y1 cell line [2]): Active | Activity (3Y1): Active | Activity (3Y1 cell line [3]): Active | IC50 (P388): 0.53 nM | IC50 [4]: 5.3 nM | Activity [5]: 90% | IC50 (HeLa): 12.3 nM | Activity (3Y1 cell line [6]): Active | Activity (3Y1 cell line [7]): Active
